# Assay results published in PubChem BioAssay.
# Calls of active or inactive are those of the source.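 How the source made its calls, unless noted: active means NADPH fluorescence slope more negative than the mean of all samples by about 3 SD, 99.7% confidence; inactive means the rest.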
# What was measured:
# [1] = inhibitors of TNFa-induced NFkB p65 translocation, primary screen, imaging, HUVEC, MLSMR starter and 10KST1 sets (AID 438;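 active means inhibition above 20% together with a positive visual image hit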;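 further: compound added about 3h40 before a 20 min TNFalpha stimulation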;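 on inhibition: signal is the nuclear over cytoplasmic p65 intensity ratio per well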); conditions: HUVEC TNFa-induced p65 nuclear translocation; cell count: measured here: nuclei count (cytotoxicity indicator), at 2.08 µM; inhibition: at 2 µM, stronger effect = higher value, 0% TNFa-plus-vehicle, 100% no-TNFa wells
# [2] = reduction of polyQ htt aggregates in cells – imaging, exon1htt(103Q)mCFP cells, high-content imaging, primary screen (AID 483;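 active means visual image review flags a hit and inhibition of aggregation exceeds 20%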;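 further: compound exposure lasted 3 days before fixation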;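 on nuclei count: percent of the per-plate median nuclei count of sample wells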); conditions: exon1htt(103Q)mCFP cell line, aggregate imaging, at 2 µM; inhibition of aggregation: stronger effect = higher value; nuclei count: measured here: cell count, toxicity
# [3] = endothelial E-selectin expression blockers – imaging, HUVEC, immunofluorescence, MLSMR starter and 10KST1 sets, primary screen (AID 487;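 active means visually confirmed hit in the image check and inhibition above 20%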;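 on inhibition: signal is fraction of cell area covered by stained E-selectin grains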;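 on nuclei count: 100% = median nuclei count of all wells on the same plate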); conditions: HUVEC TNFalpha-induced E-selectin immunofluorescence imaging, at 2 µM; inhibition: stronger effect = higher value; nuclei count: measured here: cell number, toxicity
# [4] = target: Voltage-gated potassium channel subunit beta-2 (Rattus norvegicus) (UniProt P62483); test: inhibitors of rat Kvbeta2 reductase activity – biochemical, NADPH fluorescence, primary screen (AID 622;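 active means fluorescence slope higher than the sample average by over 3 SD, cut at about -0.22 in these data, passing the limit was not always enough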;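 further: slope of raw intensity against log time taken from 70 to 1610 s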); conditions: recombinant KvBeta, 4-cyanobenzaldehyde reduction, at 10 µM, stronger effect = higher value
# [5] = target: Voltage-gated potassium channel subunit beta-2 (Rattus norvegicus) (UniProt P62483); test: enhancers of rat Kvbeta2 NADPH turnover – biochemical, NADPH fluorescence, primary screen (AID 623); conditions: Recombinant KvBeta, NADPH fluorescence decrease slope, 10 min; at 10 µM; stronger effect = lower value;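 further: fluorescence intensity change per second fitted from 20 to 320 s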
# [6] = target: Muscarinic acetylcholine receptor M4 (Homo sapiens) (UniProt P08173); test: M4-linked GIRK flux change, two-sided – cell-based, HEK293 M4/GIRK, thallium flux, BTC-AM, M4 allosteric agonist project, primary screen (AID 625;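 active means fluorescence slope after compound addition differing from the mean of all tested samples at 99.7% confidence, mostly higher but some lower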;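 further: thallium influx through GIRK channels coupled to M4 in HEK293 cells with BTC-AM dye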); conditions: at 10 µM, actives lie on both sides
# Outline: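 System: HEK293 cells with M4 receptor and GIRK channels | Incubation: Cells overnight at 37 °C, BTC-AM loading 1 h, reads 2 min total | Technique: Kinetic BTC-AM fluorescence sampled at 1 Hz, 10 s pre-addition baseline | Measure: Post-addition slope, 15–24 s, of baseline-normalized fluorescence | Control set: Carbachol positive, DMSO negative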
# [7] = blockers of RIG-like receptor reporter activation – cell-based, Sendai virus stimulus, luciferase, 10K MLSCN set, TLR/RLR signaling modifier project, primary screen (AID 602276;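 active means inhibition at or above 50% at 10 µM; inactive means inhibition below 50%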;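 further: firefly luciferase from ISG56 promoter only with Renilla not read in this screen; 0% = Sendai virus plus DMSO and 100% = medium plus DMSO without virus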); conditions: HEK293 RL24 IRF3 luciferase reporter, at 10 µM, stronger effect = higher value
# [8] = TLR3 IRF3 reporter activation blockers – cell-based, poly I:C stimulus, luciferase, 10K MLSCN set, primary screen (AID 602277;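 active means inhibition of the reporter signal at or above 50%; inactive means inhibition below 50%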); conditions: HEK293-TLR3 RL24 IRF3 luciferase reporter, at 10 µM, stronger effect = higher value
# Sequence of Muscarinic acetylcholine receptor M4 (Homo sapiens) (P08173 whole entry, looked up): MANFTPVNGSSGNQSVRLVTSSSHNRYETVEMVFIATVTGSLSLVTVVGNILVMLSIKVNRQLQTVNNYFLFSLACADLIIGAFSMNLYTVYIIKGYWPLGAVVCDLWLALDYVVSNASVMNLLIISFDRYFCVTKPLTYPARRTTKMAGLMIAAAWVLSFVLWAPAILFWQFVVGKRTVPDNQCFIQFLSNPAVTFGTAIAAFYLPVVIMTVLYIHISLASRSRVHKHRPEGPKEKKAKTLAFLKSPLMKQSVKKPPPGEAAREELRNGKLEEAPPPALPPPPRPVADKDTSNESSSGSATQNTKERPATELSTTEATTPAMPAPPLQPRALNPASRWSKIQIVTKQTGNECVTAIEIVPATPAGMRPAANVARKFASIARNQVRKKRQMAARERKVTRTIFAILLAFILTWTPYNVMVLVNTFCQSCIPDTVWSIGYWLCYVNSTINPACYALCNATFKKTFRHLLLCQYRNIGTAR
# Sequence of Voltage-gated potassium channel subunit beta-2 (Rattus norvegicus) (P62483 whole entry, looked up): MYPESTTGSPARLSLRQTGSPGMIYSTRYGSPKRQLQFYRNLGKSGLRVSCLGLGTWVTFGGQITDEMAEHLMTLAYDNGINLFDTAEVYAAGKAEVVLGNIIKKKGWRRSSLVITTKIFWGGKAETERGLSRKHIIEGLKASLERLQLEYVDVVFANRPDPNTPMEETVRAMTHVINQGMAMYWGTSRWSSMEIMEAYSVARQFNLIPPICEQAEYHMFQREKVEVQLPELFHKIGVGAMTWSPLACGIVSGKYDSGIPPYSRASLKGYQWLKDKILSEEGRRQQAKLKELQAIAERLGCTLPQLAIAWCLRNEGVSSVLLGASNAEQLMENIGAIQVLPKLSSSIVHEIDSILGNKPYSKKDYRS
Structure (SMILES),cell count [1],inhibition [1],inhibition of aggregation [2],nuclei count [2] [%],inhibition [3],nuclei count [3] [%],fluorescence slope [4],NADPH fluorescence slope [5],fluorescence slope [6],inhibition [7],inhibition [8]
CCC(=O)Nc1ccc(F)c(Cl)c1,292,1.5% (inactive),7.9% (inactive),108,-76% (inactive),124,-0.538 (inactive),9.9e-07 (inactive),0.0059 (inactive),21.2% (inactive),13.9% (inactive)
N#CCCCN1C(=O)C(O)(CC(=O)c2ccc3c(c2)OCCO3)c2ccccc21 (stereo unspecified),698,-8.8% (inactive),-16.7% (inactive),100,-15.5% (inactive),112,-0.567 (inactive),1.9e-06 (inactive),0.0053 (inactive),7.56% (inactive),11.6% (inactive)
CCOC(=O)C1CCCN(C(=O)c2ccc(CS(=O)(=O)Cc3ccccc3C)o2)C1 (stereo unspecified),419,10.9% (inactive),19.5% (inactive),76.5,-57.8% (inactive),93.9,-0.595 (inactive),4.2e-06 (inactive),0.00695 (inactive),-2.6% (inactive),5.13% (inactive)
COc1ccc(-c2nn3c(-c4ccncc4)nnc3s2)cc1OC,562,5.4% (inactive),-7.4% (inactive),90.8,24.6% (inactive),105,-0.42 (inactive),-0.000356 (inactive),0.00419 (inactive),19.4% (inactive),24.2% (inactive)
CCSc1ncc(C#N)c(=O)[nH]1,381,3.5% (inactive),-21.7% (inactive),89.7,-53.9% (inactive),102,-0.517 (inactive),-0.000177 (inactive),0.00385 (inactive),2.6% (inactive),6.42% (inactive)
CCc1nnc(NC(=O)CSc2nc3ccccc3s2)s1,604,7.1% (inactive),-5.7% (inactive),100,-44% (inactive),112,-0.472 (inactive),-5.3e-05 (inactive),0.00516 (inactive),11.9% (inactive),12.6% (inactive)
CS(=O)(=O)N(CC(=O)NCc1ccccn1)c1ccc2c(c1)OCCO2,755,-7.5% (inactive),13% (inactive),101,26% (inactive),78.9,-0.515 (inactive),-4.7e-06 (inactive),0.00626 (inactive),14.9% (inactive),15.8% (inactive)
COC(=O)c1cc(Br)c(=O)n(CCC2=CCCCC2)c1,559,0% (inactive),-16.7% (inactive),110,6.3% (inactive),122,-0.497 (inactive),9.3e-05 (inactive),0.00488 (inactive),-1.92% (inactive),9.19% (inactive)
Cc1nc2ccccc2c(=O)n1NC(=O)c1ccc(F)cc1Cl,302,5% (inactive),9.2% (inactive),87.5,21.5% (inactive),70.3,-0.483 (inactive),-2.3e-05 (inactive),0.00433 (inactive),10.8% (inactive),8.86% (inactive)
O=S(=O)(NCCc1ccccc1F)c1cccc(S(=O)(=O)N2CCOCC2)c1,434,5.7% (inactive),6.4% (inactive),105,-14.8% (inactive),110,-0.584 (inactive),1.5e-06 (inactive),0.00428 (inactive),9.49% (inactive),13% (inactive)
CCN(CC)C(=O)Oc1ccccc1NC(C)=O,366,-3.9% (inactive),17.2% (inactive),85.8,-63.5% (inactive),121,-0.221 (inactive),2.5e-07 (inactive),0.00764 (inactive),20.6% (inactive),13.2% (inactive)
COc1ccccc1-c1noc(-c2cccnc2)n1,405,0% (inactive),-5.9% (inactive),106,-6.3% (inactive),125,-0.568 (inactive),-7.6e-05 (inactive),0.00345 (inactive),-24.5% (inactive),-87.9% (inactive)
COc1ccc(-c2cc(C(F)(F)F)nc(SCC(=O)NCc3ccco3)n2)cc1OC,614,-9.9% (inactive),-5.9% (inactive),94,-20.4% (inactive),103,-0.304 (inactive),-1.1e-05 (inactive),0.00529 (inactive),24.6% (inactive),23.2% (inactive)
O=C(C1CC1)N1CCc2cc(S(=O)(=O)N(CCO)Cc3ccccc3)ccc21,612,7.7% (inactive),-16% (inactive),108,-91% (inactive),122,-0.498 (inactive),0.000108 (inactive),0.00651 (inactive),-3.85% (inactive),-12.4% (inactive)
c1cnn(-c2cc(N3CCOCC3)ncn2)c1,301,-5% (inactive),20.4% (inactive),85.2,2.8% (inactive),101,-0.5 (inactive),7.1e-05 (inactive),0.0047 (inactive),-15.2% (inactive),-21.2% (inactive)
Cn1c(C(=O)NCC2CCCO2)cc2c(=O)[nH]c3ccccc3c21 (stereo unspecified),334,11.8% (inactive),-27.1% (inactive),114,47.5% (inactive),76.8,-0.355 (inactive),-5.9e-05 (inactive),0.00794 (inactive),-11.9% (inactive),-5.12% (inactive)
Cc1cc2ncc(C(=O)Nc3ccccc3)c(C)n2n1,376,4.2% (inactive),-9.1% (inactive),101,27.5% (inactive),93.8,-0.54 (inactive),-1.5e-05 (inactive),0.00501 (inactive),1.55% (inactive),-14.2% (inactive)
COc1ccc(CNC(=O)c2cc(-c3ccc(OC)c(OC)c3)on2)cc1,383,-7.2% (inactive),2% (inactive),104,21.5% (inactive),110,-0.206 (inactive),-1.8e-05 (inactive),0.00919 (inactive),15.2% (inactive),-6.13% (inactive)
CC(C(=O)N1c2ccc(F)cc2CCC1C)N1C(=O)c2ccccc2C1=O (stereo unspecified),490,5% (inactive),1.1% (inactive),118,-158% (inactive),138,-0.452 (inactive),-4.6e-05 (inactive),0.00501 (inactive),10.8% (inactive),11.7% (inactive)
O=C(O)c1c[nH]c2ccc(S(=O)(=O)N3CCN(c4ccc(F)cc4)CC3)cc2c1=O,423,-1.1% (inactive),20.5% (inactive),87.5,-183% (inactive),101,-0.566 (inactive),2e-06 (inactive),0.00349 (inactive),1.85% (inactive),0.478% (inactive)
Cc1cc2c(c(=O)n1CCc1ccccc1)C(C(C)C)C(C#N)=C(N)O2 (stereo unspecified),565,11.2% (inactive),-1.8% (inactive),106,-39% (inactive),123,-0.577 (inactive),-7.9e-05 (inactive),0.00377 (inactive),15.9% (inactive),25.8% (inactive)
CCOC(=O)CSc1nc(C)c(C(=O)OCC)s1,392,4% (inactive),-6.8% (inactive),106,-18.1% (inactive),137,-0.556 (inactive),-1.9e-05 (inactive),0.00612 (inactive),7.74% (inactive),15.6% (inactive)
CC(C)=CC/C=C1\CCC(C(=O)O)C(C(=O)O)C1 (stereo unspecified),661,-6.8% (inactive),-3.8% (inactive),116,-30.8% (inactive),100,-0.52 (inactive),-1.4e-05 (inactive),0.00515 (inactive),15.6% (inactive),13.1% (inactive)
CC(=O)N1C(=O)c2cccc3cccc(c23)C(=O)N1C(C)=O,776,4.6% (inactive),-3.8% (inactive),93.6,-62.5% (inactive),120,-0.444 (inactive),-2.9e-05 (inactive),0.00473 (inactive),18.6% (inactive),15.3% (inactive)
CCOC(=O)C(CC)Sc1ncnc2nc[nH]c12 (stereo unspecified),351,1.9% (inactive),-18.9% (inactive),98.7,-46% (inactive),123,-0.555 (inactive),-2.8e-05 (inactive),0.00496 (inactive),3.43% (inactive),5.34% (inactive)
CN1CCN(C(=O)c2cnn3c(C(F)F)cc(C4CC4)nc23)CC1,277,-6.3% (inactive),-15.2% (inactive),63.5,-8.6% (inactive),100,-0.513 (inactive),-0.000106 (inactive),0.00468 (inactive),21% (inactive),30% (inactive)
